The source made the active and inactive calls. The calls are words filed in the database; no cut-off is given here.
Assays:
[1] = target: 72 kDa type IV collagenase (Homo sapiens) (UniProt P08253); experiment: Inhibition of MMP2 activity in human H1299 cells after 24 hrs by gelatin zymography; format: cell-based
How it was run: (§1)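 3 × 10⁵ H1299 cells cultured 24 h with compound. Conditioned medium run on 10% SDS-PAGE with 1% gelatin, gel incubated overnight at 37 °C in 40 mM Tris-HCl pH 8.0, 10 mM CaCl₂, 0.02% NaN₃, then Coomassie-stained and destained. Bands quantified versus vehicle; n = 3.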

[2] = target: Matrix metalloproteinase-9 (Homo sapiens) (UniProt P14780); experiment: Inhibition of MMP9 activity in human H1299 cells after 24 hrs by gelatin zymography; format: cell-based; how it was run: as §1
[3] = target: MAP kinase p38 (Homo sapiens) (UniProt O15264+Q15759+Q16539+P53778); experiment: Increase in p38 phosphorylation in human H1299 cells at 1 to 5 uM after 24 hrs by Western blotting method; format: cell-based
How it was run: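 H1299 cells given vehicle or 0.2, 0.5, 1, 2 and 5 µM compound. Lysate proteins probed with primary and secondary antibodies after 5% milk blocking, ECL chemiluminescence detection. β-actin as internal control; each blot representative of three independent experiments.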

[4] = target: 72 kDa type IV collagenase (Homo sapiens) (UniProt P08253); experiment: Residual MMP2 activity in human H1299 cells at 1 uM after 24 hrs by gelatin zymography
[5] = target: 72 kDa type IV collagenase (Homo sapiens) (UniProt P08253); experiment: Residual MMP2 activity in human H1299 cells at 2 uM after 24 hrs by gelatin zymography
[6] = target: 72 kDa type IV collagenase (Homo sapiens) (UniProt P08253); experiment: Residual MMP2 activity in human H1299 cells at 5 uM after 24 hrs by gelatin zymography
[7] = target: Matrix metalloproteinase-9 (Homo sapiens) (UniProt P14780); experiment: Inhibition of MMP9 activity in human H1299 cells at 1 uM after 24 hrs by gelatin zymography; values are per cent of control
[8] = target: Matrix metalloproteinase-9 (Homo sapiens) (UniProt P14780); experiment: Inhibition of MMP9 activity in human H1299 cells at 2 uM after 24 hrs by gelatin zymography; values are per cent of control
[9] = Antiproliferative activity against human H1299 cells by XTT assay; format: functional, cell-based; settings: NCI-H1299
How it was run: (§2)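 Cells (5 × 10³/well) exposed to compound for 72 h in medium with 10% FBS, medium changed and cells incubated another day. Percent of control growth from mean absorbance (n = 3).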

[10] = test system: A549; experiment: Antiproliferative activity against human A549 cells by XTT assay; format: functional, cell-based; how it was run: as §2
[11] = test system: MCF7; experiment: Antiproliferative activity against human MCF7 cells by XTT assay; format: functional, cell-based; how it was run: as §2
[12] = test system: MDA-MB-231; experiment: Antiproliferative activity against human MDA-MB-231 cells by XTT assay; format: functional, cell-based; how it was run: as §2
[13] = test system: MRC5; experiment: Antiproliferative activity against human MRC5 cells by XTT assay; format: cell-based; how it was run: as §2

Matrix metalloproteinase-9 (Homo sapiens), sequence (P14780 whole entry): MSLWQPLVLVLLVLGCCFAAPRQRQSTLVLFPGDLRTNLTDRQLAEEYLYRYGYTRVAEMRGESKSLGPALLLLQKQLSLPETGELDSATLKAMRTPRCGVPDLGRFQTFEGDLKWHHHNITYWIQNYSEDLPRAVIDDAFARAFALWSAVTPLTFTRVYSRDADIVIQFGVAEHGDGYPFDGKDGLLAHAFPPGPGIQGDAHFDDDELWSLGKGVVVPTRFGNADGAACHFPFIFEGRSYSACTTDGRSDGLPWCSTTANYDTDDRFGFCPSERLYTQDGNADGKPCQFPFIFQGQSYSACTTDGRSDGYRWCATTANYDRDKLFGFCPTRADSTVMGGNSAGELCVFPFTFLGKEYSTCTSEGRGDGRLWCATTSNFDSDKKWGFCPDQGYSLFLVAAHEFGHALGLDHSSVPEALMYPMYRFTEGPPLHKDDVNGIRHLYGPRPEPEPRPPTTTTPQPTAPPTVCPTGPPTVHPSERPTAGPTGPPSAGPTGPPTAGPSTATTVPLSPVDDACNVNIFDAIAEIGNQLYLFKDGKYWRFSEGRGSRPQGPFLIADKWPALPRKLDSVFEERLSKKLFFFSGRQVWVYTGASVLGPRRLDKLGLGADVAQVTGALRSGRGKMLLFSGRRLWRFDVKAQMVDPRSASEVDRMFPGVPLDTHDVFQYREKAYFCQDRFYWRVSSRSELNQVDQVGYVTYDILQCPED
72 kDa type IV collagenase (Homo sapiens), sequence (P08253 110-660 limits assumed): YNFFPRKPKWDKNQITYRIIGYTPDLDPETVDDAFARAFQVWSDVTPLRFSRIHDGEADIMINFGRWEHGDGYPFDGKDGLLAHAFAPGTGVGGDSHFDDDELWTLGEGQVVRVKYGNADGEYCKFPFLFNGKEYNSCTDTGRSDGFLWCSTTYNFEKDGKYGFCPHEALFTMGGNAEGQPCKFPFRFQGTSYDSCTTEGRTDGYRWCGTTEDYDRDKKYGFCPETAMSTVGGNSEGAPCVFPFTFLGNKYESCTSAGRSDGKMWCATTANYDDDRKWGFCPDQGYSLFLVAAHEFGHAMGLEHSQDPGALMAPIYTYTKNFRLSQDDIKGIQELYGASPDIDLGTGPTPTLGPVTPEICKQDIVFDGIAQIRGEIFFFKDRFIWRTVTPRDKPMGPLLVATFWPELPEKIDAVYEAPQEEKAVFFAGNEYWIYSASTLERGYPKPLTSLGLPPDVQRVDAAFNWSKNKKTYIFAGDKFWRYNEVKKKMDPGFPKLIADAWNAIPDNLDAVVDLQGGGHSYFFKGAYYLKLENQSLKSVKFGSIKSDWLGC

Compound | inhibition [1] | inhibition [2] | Activity [3] | residual activity [4] | residual activity [5] | residual activity [6] | residual activity [7] | residual activity [8] | IC50 [10] | IC50 [11] | IC50 [12] | IC50 [9] | IC50 [13]
COc1cccc2c1C(=O)c1c(O)c3c(c(O)c1C2=O)C[C@@](O)(C(C)=O)C[C@@H]3O[C@H]1C[C@H](N)[C@H](O)[C@H](C)O1 [DAUNORUBICIN] | – | – | – | – | – | – | – | – | 80 nM | 650 nM | 91 nM | 96 nM | 78 nM
COc1ccc2c(c1)C(=O)c1c-2c(/C=C/c2ccc([N+](=O)[O-])o2)nc2ccc(OC)cc12 | – | – | – | – | – | – | – | – | 1320 nM | 870 nM | 930 nM | 890 nM | 6070 nM
COc1ccc2c(c1)C(=O)c1c-2c(C)nc2ccccc12 | – | – | – | – | – | – | – | – | 61600 nM | 32600 nM | 42000 nM | 21400 nM | 65400 nM
COc1ccc2c(c1)C(=O)c1c-2c(/C=C/c2ccc([N+](=O)[O-])o2)nc2ccc(F)cc12 | – | – | – | – | – | – | – | – | 740 nM | 580 nM | 93 nM | 460 nM | 800 nM

Further lines, with some results ahead:

inhibition [1] | inhibition [2] | Activity [3] | residual activity [4] | residual activity [5] | residual activity [6] | residual activity [7] | residual activity [8] | IC50 [10] | IC50 [11] | IC50 [12] | Compound | IC50 [9] | IC50 [13]
Dose-dependent effect | Dose-dependent effect | Active | 75.5% | 63.7% | 56.3% | 63.9% | 31.5% | – | – | – | COc1ccc(-c2cc3cc(OC)ccc3nc2/C=C/c2ccc([N+](=O)[O-])o2)cc1 | – | –
– | – | – | – | – | – | – | – | 75900 nM | 42000 nM | 62300 nM | COc1ccc2c(c1)C(=O)c1c-2c(C)nc2ccc(OC)cc12 | 33700 nM | 78400 nM
– | – | – | – | – | – | – | – | 71100 nM | 39600 nM | 52100 nM | COc1ccc2c(c1)C(=O)c1c-2c(C)nc2ccc(F)cc12 | 31600 nM | 43200 nM
– | – | – | – | – | – | – | – | 70 nM | 620 nM | 95 nM | COc1ccc2c(c1)C(=O)c1c-2c(/C=C/c2ccc([N+](=O)[O-])o2)nc2ccccc12 | 80 nM | 93 nM

Source: ChEMBL document CHEMBL3351563, “Discovery of 2-[2-(5-nitrofuran-2-yl)vinyl]quinoline derivatives as a novel type of antimetastatic agents” (Bioorg Med Chem, 2015)
